Read-outs that look alike come from different tables or passages of the source.
Assays:
[1] = cited from earlier work; for Median time to maximal concentration range: across dose range
[2] = healthy participants; strong CYP3A4 inhibitor itraconazole; cited from earlier work
[3] = tested on: mIDH1 R/R AML; details: 500 mg q.d., cited from earlier work
[4] = human plasma; ref not given; cited from earlier work
[5] = tested on: CYP2C8; details: cited from earlier work
[6] = single dose 500 mg; cited from earlier work
[7] = Exposure-safety analysis; assay type: in vivo, human
[8] = tested on: CYP2C9; details: in vitro; cited from earlier work
[9] = tested on: CYP2B6; details: cited from earlier work
[10] = Exposure-efficacy analysis; assay type: in vivo, human; details: human, plasma, oral, AUCss range of quartile
Procedure, shortened: (§1)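 Plasma drug was measured by LC-MS/MS (ranges 1–1000 and 50–50,000 ng/ml). Data were fitted with a two-compartment population PK model with first-order absorption and elimination. Individual empirical Bayes estimates gave steady-state AUC per patient from the nominal q.d. dose. AUCss was related to CR, CR/CRh, overall response and non-CR/CRh response by logistic regression and Kaplan-Meier plots.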

[11] = tested on: R/R AML; assay: Exposure-efficacy analysis; assay type: in vivo, human
Procedure, shortened: as §1

[12] = Final population PK model of ivosidenib; assay type: in vivo, human
[13] = Concentration-corrected QT; assay type: in vivo, human; details: human, plasma, oral, 500 mg
Procedure, shortened: (§2)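 Patients on ivosidenib 500 mg q.d. had triplicate ECGs with time-matched plasma samples, pooled with two other phase I studies (solid tumours, healthy volunteers): 171 patients, 1203 measurements. Plasma drug was measured by LC-MS/MS. A linear mixed-effects model had population intercept and slope with bivariate-normal between-subject variability. Covariates were selected stepwise (likelihood ratio, 0.05). ΔQTcF and 90% CI were predicted at geometric mean Cmax. Fridericia and Bazett corrections were compared.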

[14] = tested on: corrected QT interval (QTcF); assay: Concentration-corrected QT; assay type: in vivo, human
Procedure, shortened: as §2

[15] = patients with AML after multiple doses of ivosidenib; PBPK model; cited from earlier work
[16] = tested on: human CYP3A4; details: cited from earlier work
[17] = final population PK model, derived from steady-state parameters and fold changes
[18] = final population PK model, single dose to steady state

- AUC ([10]; AUCss quartile 1, 51 patients): 40.9 to 93.1 µg·h/mL
- AUC ([10]; AUCss quartile 2, 50 patients): 93.4 to 122 µg·h/mL
- AUC ([10]; AUCss quartile 3, 50 patients): 124 to 170 µg·h/mL
- AUC ([10]; AUCss quartile 4, 50 patients): 171 to 361 µg·h/mL
- Dose proportionality of exposure ([12]; 100 mg b.i.d. and 300-1200 mg q.d.): slightly less than dose proportional
- Predicted Cmax in the typical patient ([12]; 500 mg q.d., steady state, albumin 37 g/L, weight 74.2 kg, no CYP3A4 inhibitor): 4827 ng/mL
- Reduction in ivosidenib CL/F ([12]; concomitant fluconazole): 41%
- Reduction in ivosidenib CL/F ([12]; concomitant posaconazole): 35%
- Reduction in ivosidenib CL/F ([12]; concomitant voriconazole): 36%
- Effect of concomitant pantoprazole or famotidine on CL/F ([12]; covariate analysis): did not affect
- Impact of mild CYP3A4 inhibitors ([12]; covariate analysis): minimal
- Correlation between CL/F and hepatic function indicators ([12]; covariate analysis, patients with mild hepatic impairment): no correlation
- Albumin ratio-CL/F exponent ([12]; final population PK model): 0.99
- Albumin ratio-Vc/F exponent ([12]; final population PK model): 1.1
- Baseline albumin-Vc/F exponent ([12]; final population PK model): 0.73
- Decrease in relative bioavailability from single dose to steady state ([12]; final population PK model): 2 fold
- Fold change in CL with mild CYP3A inhibitors ([12]; final population PK model): 1.04
- Fold change in CL with other moderate/strong CYP3A inhibitors ([12]; final population PK model): 0.92
- Increase in exposure with a doubling of dose ([12]; final population PK model): ~ 40%
- Steady-state Q/F ([12]; final population PK model): 15.8 L/h
- Steady-state Vc/F ([12]; final population PK model): 234 L
- Steady-state Vp/F ([12]; final population PK model): 151 L
- Tlag (zero-order release duration, lag-time) ([12]; final population PK model): 0.27 h
- ka (first-order absorption rate constant) ([12]; final population PK model): 1.38 h⁻¹
- Fold change in CL with fluconazole ([12]; final population PK model, concomitant fluconazole): 0.59
- Fold change in CL with posaconazole ([12]; final population PK model, concomitant posaconazole): 0.65
- Fold change in CL with voriconazole ([12]; final population PK model, concomitant voriconazole): 0.64
- First-dose CL/F [12, 17]: 1.63 L/h
- First-dose Q/F [12, 17]: 4.8 L/h
- First-dose Vc/F [12, 17]: 71 L
- First-dose Vp/F [12, 17]: 46 L
- Steady-state CL/F ([12]; final population PK model, oral, patients with mIDH1 advanced hematologic malignancies): 5.39 L/h
- Steady-state fold change in CL [12, 18]: 1.66
- Steady-state fold change in Frel [12, 18]: 0.5
- Effect of time-varying albumin changes on plasma exposure ([12]; human, in vivo): less than 20%
- Increase in AUCss ([12]; moderate/strong CYP3A4 inhibitors): 60%
Structure (SMILES): N#Cc1ccnc(N2C(=O)CC[C@H]2C(=O)N(c2cncc(F)c2)[C@H](C(=O)NC2CC(F)(F)C2)c2ccccc2Cl)c1 [ivosidenib]
- Half-life ([1]; after a single dose): 72 to 138 h
- Time to steady state ([1]; daily dosing): ≤ 14 days
- Median time to maximal concentration range ([1]; multiple dosing): 1.9 to 4.0 h
- Median time to maximal concentration range ([1]; single dose administration): 2.4 to 5.5 h
- Change in plasma AUC with itraconazole [2]: 1.69 fold
- Rate of CR plus CRh ([3]; 174 patients with mIDH1 R/R AML): 32.8%
- Median duration of CR/CRh [3]: 8.2 months
- Median time to CR/CRh response [3]: 2 months
- Protein bound [4]: ~ 90%
- Contribution to metabolism of ivosidenib [5]: minor contributions
- Inducer status ([5]; in vitro): may also be an inducer
- Effect of mild/moderate hepatic impairment on ivosidenib exposure [6]: did not lead to clinically relevant changes in ivosidenib exposure
- Incidence of new or worsening all grade ALT ([7]; 253 patients): 15%
- Association between incidence of events for all safety end points and AUCss ([7]; logistic regression): no association
- Inducer status [8]: may also be an inducer
- Contribution to metabolism of ivosidenib [9]: minor contributions
- Inducer status ([9]; in vitro): may also be an inducer
- Incidence of CR (complete remission) ([11]; AUCss quartile 1): 11 (22%) n
- Incidence of CR/CRh ([11]; AUCss quartile 1): 17 (33%) n
- Incidence of OR (overall response) ([11]; AUCss quartile 1): 20 (39%) n
- Incidence of CR (complete remission) ([11]; AUCss quartile 2): 12 (24%) n
- Incidence of CR/CRh ([11]; AUCss quartile 2): 15 (30%) n
- Incidence of OR (overall response) ([11]; AUCss quartile 2): 18 (36%) n
- Incidence of CR (complete remission) ([11]; AUCss quartile 3): 9 (18%) n
- Incidence of CR/CRh ([11]; AUCss quartile 3): 12 (24%) n
- Incidence of OR (overall response) ([11]; AUCss quartile 3): 18 (36%) n
- Incidence of CR (complete remission) ([11]; AUCss quartile 4): 11 (22%) n
- Incidence of CR/CRh ([11]; AUCss quartile 4): 15 (30%) n
- Incidence of OR (overall response) ([11]; AUCss quartile 4): 19 (38%) n
- Association between nominal AUCss and probability of clinical response ([11]; logistic regression): minimal
- Patients with OR ([11]; of 201 patients with R/R AML): 75 patients
- Patients with non-CR/CRh response ([11]; of 201 patients with R/R AML): 16 patients
- Wt-Vc/F exponent ([12]; final population PK model, baseline body weight): 0.92
- Cmax [13]: 6550 ng/mL
- Predicted ΔQTcF ([14]; at 6551 ng/ml, geometric mean Cmax for 500 mg q.d.): 17.2 ms
- Relationship between ΔQTcF and ivosidenib concentration ([14]; in vivo): significant direct relationship
- Increase of ΔQTcF with plasma ivosidenib concentration (slope) ([14]; linear mixed-effects model): 0.00258 msec/(ng/ml)
- Predicted change in plasma AUC in the presence of itraconazole [15]: 1.44 fold
- Contribution to metabolism of ivosidenib ([16]; CYP3A4): major metabolism pathway
- Inducer status ([16]; in vitro, human CYP3A4): inducer
- Substrate status ([16]; in vitro, human CYP3A4): substrate

— paper PMC8212730 (Clinical and Translational Science, 2021)
